Experimental data reported in ChEMBL document CHEMBL2440107, “Quinazolino linked 4β-amidopodophyllotoxin conjugates regulate angiogenic pathway and control breast cancer cell proliferation” (Bioorg Med Chem, 2013).
Active and inactive are the calls of the source. The calls are words filed in the database; no cut-off is given here.

Experiments:
MCF7 [1] = experiment: Cell cycle arrest in human MCF7 cells assessed as accumulation at S phase at 4 uM after 24 hrs by propidium iodide staining-based flow cytometric analysis (reference value: 5%); format: functional
MCF7 [2] = experiment: Cell cycle arrest in human MCF7 cells assessed as accumulation at G2/M phase at 4 uM after 24 hrs by propidium iodide staining-based flow cytometric analysis (reference value: 15%); format: functional
MCF7 [3] = experiment: Cell cycle arrest in human MCF7 cells assessed as accumulation at G1 phase at 4 uM after 24 hrs by propidium iodide staining-based flow cytometric analysis (reference value: 77%); format: functional
MCF7 [4] = experiment: Cell cycle arrest in human MCF7 cells assessed as accumulation at G0 phase at 4 uM after 24 hrs by propidium iodide staining-based flow cytometric analysis (reference value: 3%); format: functional
MCF7 [5] = experiment: Antimitotic activity in human MCF7 cells assessed as upregulation of cyclin B1 protein expression at 4 uM after 24 hrs by Western blotting analysis; format: functional, cell-based
HUVEC [6] = experiment: Cytotoxicity against HUVEC assessed as cell viability at 1 uM after 6 hrs by MTT assay; format: cell-based; conditions: human
How it was run: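 HUVEC at 10,000 cells/well exposed for 6 h across 0.5–32 µM; percent viability plotted, etoposide as standard. Triplicates, Student t-test.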

MCF7 [7] = experiment: Antimitotic activity in human MCF7 cells assessed as downregulation of Cdk1 protein expression at 4 uM after 24 hrs by Western blotting analysis; format: functional, cell-based
MCF7 [8] = experiment: Cytotoxicity against human MCF7 cells assessed as cell viability at 0.5 to 32 uM after 24 hrs by MTT assay; format: functional, cell-based
How it was run: (§1)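 Cells seeded at 10,000/well, incubated overnight, then exposed 24 h to 0.5–32 µM, etoposide as standard. MTT added, 2 h at 37 °C; formazan solubilised in extraction buffer, OD read at 570 nm; percent viability determined. Triplicates, Student t-test.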

PANC-1 = experiment: Cytotoxicity against human PANC1 cells assessed as cell viability at 0.5 to 32 uM after 24 hrs by MTT assay; format: functional, cell-based; how it was run: as §1
MCF7 [9] = experiment: Antiangiogenic activity in human MCF7 cells assessed as downregulation of STAT3 protein expression at 4 uM after 24 hrs by Western blotting analysis; format: functional, cell-based
MCF7 [10] = experiment: Antiangiogenic activity in human MCF7 cells assessed as upregulation of STAT1 protein expression at 4 uM after 24 hrs by Western blotting analysis; format: functional, cell-based
MCF7 [11] = experiment: Induction of apoptosis in human MCF7 cells assessed as upregulation of caspase-9 protein expression at 4 uM after 24 hrs by Western blotting analysis; format: functional, cell-based
MCF7 [12] = experiment: Antiinvasive activity in human MCF7 cells assessed as downregulation of alphaVbeta3 integrin protein expression at 4 uM after 24 hrs by Western blot analysis; format: functional, cell-based
MCF7 [13] = experiment: Antiangiogenic activity in human MCF7 cells assessed as downregulation of ERK1/2 protein expression at 4 uM after 24 hrs by Western blotting analysis; format: functional, cell-based
MCF7 [14] = experiment: Disruption of mitochondrial membrane potential in human MCF7 cells at 4 uM after 24 hrs by JC-1 dye-based fluorescence assay; format: functional, cell-based
How it was run: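 MCF-7 cells exposed 24 h at 4 µM, etoposide as reference, then stained with 2.5 µM JC-1 for 20 min at room temperature. Fluorescence imaging: red J-aggregates indicate intact potential, green monomers indicate loss, read as red-to-green shift.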

MCF7 [15] = experiment: Antiangiogenic activity in human MCF7 cells assessed as downregulation of VEGF-A protein expression at 4 uM after 24 hrs by Western blotting analysis; format: functional, cell-based
MCF7 [16] = experiment: Antiangiogenic activity in human MCF7 cells assessed as downregulation of phosphorylated ERK1/2 protein expression at 4 uM after 24 hrs by Western blotting analysis; format: functional, cell-based
MCF7 [17] = experiment: Antiangiogenic activity in human MCF7 cells assessed as effect on AKT1 protein expression at 4 uM after 24 hrs by Western blotting analysis; format: functional, cell-based
MCF7 [18] = experiment: Antimitotic activity in human MCF7 cells assessed as upregulation of p53 protein expression at 4 uM after 24 hrs by Western blotting analysis; format: functional, cell-based
MDA-MB-231 = experiment: Cytotoxicity against human MDA-MB-231 cells assessed as cell viability at 0.5 to 32 uM after 24 hrs by MTT assay; format: functional, cell-based; how it was run: as §1
MCF7 [19] = experiment: Antiangiogenic activity in human MCF7 cells assessed as downregulation of AKT phosphorylation at Ser473 at 4 uM after 24 hrs by Western blotting analysis; format: functional, cell-based
HUVEC [20] = experiment: Antiangiogenic activity in HUVEC assessed as inhibition of VEGF-A-induced tube formation at 1 uM after 6 hrs by inverted microscopic analysis; format: functional, cell-based; conditions: Homo sapiens
How it was run: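 HUVEC (ECM medium, 5% FBS, 1% ECGS) seeded at 5×10^3 cells/well on EC matrix solidified at 37 °C, grown 12 h in endothelial growth media, then treated at 1 µM final for about 6 h. Tube formation examined by inverted microscopy. Etoposide as reference.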

MCF7 [21] = experiment: Induction of apoptosis in human MCF7 cells assessed as upregulation of cytochrome-c protein expression in cytosol at 4 uM after 24 hrs by Western blotting analysis; format: functional, cell-based

Row | SMILES | Activity (MCF7 [1]) [%] | Activity (MCF7 [2]) [%] | Activity (MCF7 [3]) [%] | Activity (MCF7 [4]) [%] | Activity (MCF7 [5]) | Activity (HUVEC [6]) | Activity (MCF7 [7]) | Activity (MCF7 [8]) | Activity (PANC-1) | Activity (MCF7 [9]) | Activity (MCF7 [10]) | Activity (MCF7 [11]) | Activity (MCF7 [12]) | Activity (MCF7 [13]) | Activity (MCF7 [15]) | Activity (MCF7 [16]) | Activity (MCF7 [17]) | Activity (MCF7 [18]) | Activity (MDA-MB-231) | Activity (MCF7 [21]) | other results
1 | COc1cc([C@@H]2c3cc4c(cc3[C@@H](NC(=O)CCCCOc3ccc5nc(C)n(-c6ccc(F)cc6)c(=O)c5c3)[C@H]3COC(=O)[C@H]23)OCO4)cc(OC)c1OC | 5 | 38 | 49 | 8 | – | – | – | – | – | – | – | – | – | – | – | – | – | – | – | – | –
2 | COc1cc([C@@H]2c3cc4c(cc3[C@@H](NC(=O)CCCCOc3ccc5nc(C)n(-c6ccc(Cl)c(Cl)c6)c(=O)c5c3)[C@H]3COC(=O)[C@H]23)OCO4)cc(OC)c1OC | 5 | 34 | 49 | 12 | – | – | – | – | – | – | – | – | – | – | – | – | – | – | – | – | –
3 | COc1cc([C@@H]2c3cc4c(cc3[C@@H](NC(=O)CCCCCOc3ccc5nc(C)n(-c6ccc(Cl)c(Cl)c6)c(=O)c5c3)[C@H]3COC(=O)[C@H]23)OCO4)cc(OC)c1OC | 5 | 40 | 45 | 10 | Active | Non-toxic | Active | Active | Active | Active | Active | Active | Active | Active | Active | Active | inactive | Active | Active | Active | Activity (MCF7 [14]): Active; Activity (MCF7 [19]): Active; inhibition (HUVEC [20]): Active
4 | COc1cc([C@@H]2c3cc4c(cc3[C@@H](NC(=O)CCCCCOc3ccc5nc(C)n(-c6ccc([N+](=O)[O-])cc6)c(=O)c5c3)[C@H]3COC(=O)[C@H]23)OCO4)cc(OC)c1OC | 5 | 41 | 49 | 5 | Active | Non-toxic | Active | Active | Active | Active | Active | Active | Active | Active | Active | Active | inactive | Active | Active | Active | Activity (MCF7 [19]): Active
5 | COc1cc([C@@H]2c3cc4c(cc3[C@@H](NC(=O)CCCCOc3ccc5nc(C)n(-c6cc(OC)c(OC)c(OC)c6)c(=O)c5c3)[C@H]3COC(=O)[C@H]23)OCO4)cc(OC)c1OC | 5 | 35 | 51 | 10 | – | – | – | – | – | – | – | – | – | – | – | – | – | – | – | – | –
6 | COc1cc(OC)cc(-n2c(C)nc3ccc(OCCCCC(=O)N[C@@H]4c5cc6c(cc5[C@@H](c5cc(OC)c(OC)c(OC)c5)[C@H]5C(=O)OC[C@@H]54)OCO6)cc3c2=O)c1 | 6 | 39 | 49 | 6 | – | – | – | – | – | – | – | – | – | – | – | – | – | – | – | – | –
7 | COc1cc([C@@H]2c3cc4c(cc3[C@@H](NC(=O)CCCCCOc3ccc5nc(C)n(-c6cc(OC)c(OC)c(OC)c6)c(=O)c5c3)[C@H]3COC(=O)[C@H]23)OCO4)cc(OC)c1OC | 5 | 39 | 50 | 7 | – | – | – | – | – | – | – | – | – | – | – | – | – | – | – | – | –
8 | COc1cc([C@@H]2c3cc4c(cc3[C@@H](NC(=O)CCCCOc3ccc5nc(C)n(-c6ccc([N+](=O)[O-])cc6)c(=O)c5c3)[C@H]3COC(=O)[C@H]23)OCO4)cc(OC)c1OC | 5 | 40 | 51 | 5 | – | – | – | – | – | – | – | – | – | – | – | – | – | – | – | – | –
9 | COc1ccc(-n2c(C)nc3ccc(OCCCCCC(=O)N[C@@H]4c5cc6c(cc5[C@@H](c5cc(OC)c(OC)c(OC)c5)[C@H]5C(=O)OC[C@@H]54)OCO6)cc3c2=O)cc1 | 4 | 41 | 47 | 8 | Active | Non-toxic | Active | Active | Active | Active | Active | Active | Active | Active | Active | Active | inactive | Active | Active | Active | Activity (MCF7 [19]): Active
10 | COc1cc(OC)cc(-n2c(C)nc3ccc(OCCCCCC(=O)N[C@@H]4c5cc6c(cc5[C@@H](c5cc(OC)c(OC)c(OC)c5)[C@H]5C(=O)OC[C@@H]54)OCO6)cc3c2=O)c1 | 5 | 37 | 49 | 9 | – | – | – | – | – | – | – | – | – | – | – | – | – | – | – | – | –
11 | COc1cc([C@@H]2c3cc4c(cc3[C@@H](NC(=O)CCCCCOc3ccc5nc(C)n(-c6ccc(F)cc6)c(=O)c5c3)[C@H]3COC(=O)[C@H]23)OCO4)cc(OC)c1OC | 4 | 45 | 37 | 14 | Active | Non-toxic | Active | Active | Active | Active | Active | Active | Active | Active | Active | Active | inactive | Active | Active | Active | Activity (MCF7 [14]): Active; Activity (MCF7 [19]): Active; inhibition (HUVEC [20]): Active
12 | COc1ccc(-n2c(C)nc3ccc(OCCCCC(=O)N[C@@H]4c5cc6c(cc5[C@@H](c5cc(OC)c(OC)c(OC)c5)[C@H]5C(=O)OC[C@@H]54)OCO6)cc3c2=O)cc1 | 10 | 39 | 44 | 7 | – | – | – | – | – | – | – | – | – | – | – | – | – | – | – | – | –
13 | COc1cc([C@@H]2c3cc4c(cc3[C@@H](O[C@@H]3O[C@@H]5CO[C@@H](C)O[C@H]5[C@H](O)[C@H]3O)[C@H]3COC(=O)[C@H]23)OCO4)cc(OC)c1O [ETOPOSIDE] | 6 | 67 | 18 | 9 | – | Non-toxic | – | – | – | – | – | Active | Active | – | – | – | – | – | – | Active | Activity (MCF7 [14]): Active
